Assay results as given in ChEMBL document CHEMBL4834426, “Antimalarial Benzimidazole Derivatives Incorporating Phenolic Mannich Base Side Chains Inhibit Microtubule and Hemozoin Formation: Structure-Activity Relationship and In Vivo Oral Efficacy Studies” (J Med Chem, 2021).
Values after ≈ are worked out from the molar mass of the structure shown. Active and inactive are the calls of the source. No cut-off for these calls is given here.

Assays:
[1] = Inhibition of tubulin polymerization in asexual blood stage Plasmodium falciparum NF54
[2] = Metabolic stability in mouse liver microsomes assessed as compound remaining at 1 uM incubated for 30 mins by LC-MS/MS analysis; format: ADME, Microsome; settings: read-out: Stabilty
Method in brief: (§1)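 Single-point design: 1 μM compound with 0.4 mg/mL liver microsomes in 0.1 M phosphate buffer pH 7.4 for 30 min. Quenched with ice-cold acetonitrile containing carbamazepine internal standard, centrifuged, analyzed by LC−MS/MS. Percent remaining from internal-standard-corrected peak areas at 30 min versus 0 min. Propranolol, midazolam and MMV390048 as controls.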

CHO = experiment: Cytotoxicity against CHO cells assessed as inhibition of cell viability by MTT assay; format: cell-based; settings: Cricetulus griseus
[3] = Metabolic stability in human liver microsomes assessed as compound remaining at 1 uM incubated for 30 mins by LC-MS/MS analysis; format: ADME, Microsome; settings: read-out: Stabilty; method in brief: as §1
Plasmodium falciparum [4] = experiment: Antiplasmodial activity against […] Plasmodium falciparum NF54 late gametocytes transfected with GFP-Luc […] at 5 uM incubated for 48 hrs by microscopy based luciferase reporter gene assay relative to control; format: functional
Method in brief: (§2)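 NF54-Pfs16-GFP-Luc gametocytes, assays set up day 5 (early, stage II/III) or day 10 (late, stage IV/V). Culture at 2−3% gametocytemia, 1.5% hematocrit, 48 h drug exposure at 37 °C under 90% N₂/5% O₂/5% CO₂. Lysates mixed with luciferin; bioluminescence read with 10 s integration. Dual-point: one biological repeat in technical triplicate. Methylene blue (5 μM) reference.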

Plasmodium falciparum [5] = experiment: Antimalarial activity against asexual blood stage drug-sensitive Plasmodium falciparum NF54 infected in erythrocytes assessed as reduction in parasitemia incubated up to 72 hrs by [3H]hypoxanthine incorporation assay; format: functional, organism-based
Method in brief: (§3)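 [³H]-Hypoxanthine incorporation assay (modified) on asexual blood-stage P. falciparum in vitro. IC₅₀ values are means of ≥2 independent experiments.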

[6] = Kinetic solubility of the compound in pH 6.5 incubated for 24 hrs by HPLC-DAD analysis; format: physicochemical; settings: buffer, read-out: Kinetic_solubility
Method in brief: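 Miniaturized shake-flask method. 10 mM DMSO stock dried down, phosphate buffer pH 6.5 added, shaken 24 h at 25 °C. Centrifuged 3500g for 15 min; supernatant analyzed by HPLC-DAD against 10−220 μM DMSO calibration curve. Reserpine, hydrocortisone and MMV390048 as controls.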

[7] = Metabolic stability in rat liver microsomes assessed as compound remaining at 1 uM incubated for 30 mins by LC-MS/MS analysis; format: ADME, Microsome; settings: read-out: Stabilty; method in brief: as §1
Plasmodium falciparum [8] = experiment: Antiplasmodial activity against […] Plasmodium falciparum NF54 late gametocytes transfected with GFP-Luc […] at 1 uM incubated for 48 hrs by microscopy based luciferase reporter gene assay relative to control; format: functional; method in brief: as §2
[9] = Selectivity index, ratio of IC50 for Cytotoxicity against CHO cells assessed as inhibition of cell viability by MTT assay to IC50 for antimalarial activity against asexual blood stage Plasmodium falciparum NF54 assessed as reduction in parasitemia incubated up to 72 hrs by [3H]hypoxanthine incorporation assay; format: toxicity, cell-based; settings: hamster, read-out: Selectivity Index
Method in brief: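 Selectivity index is IC₅₀(CHO)/IC₅₀(NF54). […] IC₅₀ came from nonlinear dose-response fitting. Parasite IC₅₀ came from the [³H]-hypoxanthine assay.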

Plasmodium falciparum [10] = experiment: Antiplasmodial activity against […] Plasmodium falciparum NF54 early gametocytes transfected with GFP-Luc […] incubated for 48 hrs by microscopy based luciferase reporter gene assay relative to control; format: functional, organism-based; settings: NF54, 48 h
Method in brief: (§4)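 Transgenic NF54-Pfs16-GFP-Luc gametocytes, read by luciferase reporter. Early assays were set up on day 5 (50% stage II/50% stage III) and late assays on day 10 (40% stage IV/60% stage V). Luciferin was added to lysates at room temperature and bioluminescence read. Methylene blue (5 μM) was the reference. Single-point screens at 1 and 5 μM used n=1 in technical triplicate. IC₅₀ came from a normalized nonlinear fit, n≥3 in triplicate.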

Plasmodium falciparum [11] = experiment: Antiplasmodial activity against […] Plasmodium falciparum NF54 early gametocytes transfected with GFP-Luc […] at 5 uM incubated for 48 hrs by microscopy based luciferase reporter gene assay relative to control; format: functional; method in brief: as §2
[12] = Resistance index, ratio of IC50 for antimalarial activity against asexual blood stage multi drug-resistant Plasmodium falciparum K1 to IC50 for antimalarial activity against asexual blood stage drug-sensitive Plasmodium falciparum NF54; format: functional
Method in brief: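 Resistance index is IC₅₀(K1)/IC₅₀(NF54). Both IC₅₀s came from the [³H]-hypoxanthine incorporation assay, as means of ≥2 independent experiments.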

Plasmodium falciparum [13] = experiment: Antimalarial activity against asexual blood stage multi drug-resistant Plasmodium falciparum K1 infected in erythrocytes assessed as reduction in parasitemia incubated up to 72 hrs by [3H]hypoxanthine incorporation assay; format: functional, organism-based; method in brief: as §3
Plasmodium falciparum [14] = experiment: Antiplasmodial activity against […] Plasmodium falciparum NF54 early gametocytes transfected with GFP-Luc […] at 1 uM incubated for 48 hrs by microscopy based luciferase reporter gene assay relative to control; format: functional; method in brief: as §2
Plasmodium falciparum [15] = experiment: Antiplasmodial activity against […] Plasmodium falciparum NF54 late gametocytes transfected with GFP-Luc […] incubated for 48 hrs by microscopy based luciferase reporter gene assay relative to control; format: functional, organism-based; settings: NF54, 48 h; method in brief: as §4
Hemozoin [16] = experiment: Inhibition of beta-hematin formation […] incubated for 5 hrs by NP40 detergent-mediated assay
Method in brief: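 Cell-free β-hematin formation assay in NP-40 (305.5 μM) lipid-mimic medium. Compounds from 20 mM stock serially diluted across wells, in duplicate. Hematin suspended in 1 M acetate buffer pH 4.8; plates incubated ~5 h at 37 °C. Then pyridine solution (with HEPES pH 7.4) and acetone added; absorbance at 405 nm. IC₅₀ by curve fit.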

Hemozoin [17] = experiment: Inhibition of Beta-hematin in early ring stage Plasmodium falciparum parasitized red blood cells assessed as hemozoin formation formation after 32 hrs by Giemsa staining based haemocytometric counting method
Plasmodium berghei = experiment: Antimalarial activity against GFP-transfected Plasmodium berghei ANKA infected in NMRI mouse model assessed as reduction in parasitemia at 50 mg/kg, po dosed 4 times relative to control; format: functional; design: scale not given: the % may be the effect or the level left
Method in brief: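 Mice (n = 3) infected with GFP-transfected P. berghei ANKA. Compound in 70% Tween-80/30% ethanol, diluted 10-fold in water, given orally at 4, 24, 48 and 72 h post-infection. Blood taken day 4 (96 h); parasitemia by flow cytometry, detection limit 0.1%. Activity = difference in mean % parasitemia between control and treated, as % of control.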

Compound	IC50 [1]	remaining at 0.5 h, 1 µM [2]	IC50 (CHO)	remaining at 0.5 h, 1 µM [3]	inhibition at 5 µM (Plasmodium falciparum [4])	IC50 (Plasmodium falciparum [5])	solubility kinetic at 24 h [6]	remaining at 0.5 h, 1 µM [7]	inhibition at 1 µM (Plasmodium falciparum [8])	selectivity ratio at 72 h [9]	IC50 (Plasmodium falciparum [10])	inhibition at 5 µM (Plasmodium falciparum [11])	Ratio IC50 [12]	IC50 (Plasmodium falciparum [13])	inhibition at 1 µM (Plasmodium falciparum [14])	IC50 (Plasmodium falciparum [15])	IC50 (Hemozoin [16])	Activity (Hemozoin [17])	Activity (Plasmodium berghei)
CCCSc1ccc2[nH]c(NC(=O)OC)nc2c1 [ALBENDAZOLE]	30000 nM	–	–	–	–	–	–	–	–	–	–	–	–	–	–	–	–	–	–
CCNCc1cc(C)cc(Nc2nc3cc(F)c(F)cc3n2Cc2ccc(C(F)(F)F)cc2)c1O	–	93%	2040 nM	99%	24%	260 nM	16 µM (≈ 7.85 µg/mL)	77%	0%	7.84	210 nM	94%	0.5	130 nM	86%	2330 nM	–	–	–
CCNCc1cc(Cl)cc(Nc2nc3ccccc3n2Cc2ccc(C(F)(F)F)cc2)c1O	–	73%	33800 nM	94%	8%	280 nM	12 µM (≈ 5.7 µg/mL)	66%	0%	121	430 nM	91%	0.39	110 nM	66%	> 5000 nM	33300 nM	inactive	<40%
COc1cc2c(c(OC)c1OC)-c1ccc(OC)c(=O)cc1[C@@H](NC(C)=O)CC2 [COLCHICINE]	10000 nM	–	–	–	–	–	–	–	–	–	–	–	–	–	–	–	–	–	–
CCN(CC)Cc1cc(Cl)cc(Nc2nc3ccccc3n2Cc2ccc(C(F)(F)F)cc2)c1O	–	–	> 50000 nM	–	10%	150 nM	–	–	2%	> 333	56 nM	89%	0.33	50 nM	69%	1900 nM	–	–	–
COC(=O)Nc1nc2cc(C(=O)c3ccccc3)ccc2[nH]1 [MEBENDAZOLE]	200000 nM	–	–	–	–	–	–	–	–	–	–	–	–	–	–	–	–	–	–
CCNCc1cc(C)cc(Nc2nc3ccccc3n2Cc2ccc(C(F)(F)F)cc2)c1O	–	52%	18800 nM	98%	14%	780 nM	35 µM (≈ 15.9 µg/mL)	51%	0%	24.1	990 nM	95%	0.39	300 nM	30%	–	–	–	–
COC(=O)Nc1nc2cc(C(=O)c3cccs3)ccc2[nH]1 [NOCODAZOLE]	17000 nM	–	–	–	–	–	–	–	–	–	–	–	–	–	–	–	–	–	–
CCN(CC)Cc1cc(F)cc(Nc2nc3ccccc3n2Cc2ccc(C(F)(F)F)cc2)c1O	–	–	> 50000 nM	–	10%	170 nM	–	–	0%	> 294	97 nM	90%	1.12	190 nM	74%	> 5000 nM	–	–	–
CC(C)(C)NCc1cc(Cl)cc(Nc2nc3cc(F)c(F)cc3n2Cc2ccc(C(F)(F)F)cc2)c1O	–	94%	> 50000 nM	89%	1%	190 nM	< 5 µM	94%	31%	> 263	690 nM	70%	0.47	90 nM	14%	–	–	–	<40%
Cc1cc(CNC(C)(C)C)c(O)c(Nc2nc3ccccc3n2Cc2ccc(C(F)(F)F)cc2)c1	–	62%	30000 nM	99%	62%	400 nM	50 µM (≈ 24.1 µg/mL)	41%	0%	75.1	920 nM	96%	0.58	230 nM	45%	–	–	–	<40%
